Results from different studies.
Compare with care: the assays were run in different laboratories.
Target: Phosphatidylinositol 3-kinase C2 domain-containing subunit gamma (PIK3C2G, Homo sapiens, UniProt O75747)
Sequence (O75747 1-1486, as in one of the studies): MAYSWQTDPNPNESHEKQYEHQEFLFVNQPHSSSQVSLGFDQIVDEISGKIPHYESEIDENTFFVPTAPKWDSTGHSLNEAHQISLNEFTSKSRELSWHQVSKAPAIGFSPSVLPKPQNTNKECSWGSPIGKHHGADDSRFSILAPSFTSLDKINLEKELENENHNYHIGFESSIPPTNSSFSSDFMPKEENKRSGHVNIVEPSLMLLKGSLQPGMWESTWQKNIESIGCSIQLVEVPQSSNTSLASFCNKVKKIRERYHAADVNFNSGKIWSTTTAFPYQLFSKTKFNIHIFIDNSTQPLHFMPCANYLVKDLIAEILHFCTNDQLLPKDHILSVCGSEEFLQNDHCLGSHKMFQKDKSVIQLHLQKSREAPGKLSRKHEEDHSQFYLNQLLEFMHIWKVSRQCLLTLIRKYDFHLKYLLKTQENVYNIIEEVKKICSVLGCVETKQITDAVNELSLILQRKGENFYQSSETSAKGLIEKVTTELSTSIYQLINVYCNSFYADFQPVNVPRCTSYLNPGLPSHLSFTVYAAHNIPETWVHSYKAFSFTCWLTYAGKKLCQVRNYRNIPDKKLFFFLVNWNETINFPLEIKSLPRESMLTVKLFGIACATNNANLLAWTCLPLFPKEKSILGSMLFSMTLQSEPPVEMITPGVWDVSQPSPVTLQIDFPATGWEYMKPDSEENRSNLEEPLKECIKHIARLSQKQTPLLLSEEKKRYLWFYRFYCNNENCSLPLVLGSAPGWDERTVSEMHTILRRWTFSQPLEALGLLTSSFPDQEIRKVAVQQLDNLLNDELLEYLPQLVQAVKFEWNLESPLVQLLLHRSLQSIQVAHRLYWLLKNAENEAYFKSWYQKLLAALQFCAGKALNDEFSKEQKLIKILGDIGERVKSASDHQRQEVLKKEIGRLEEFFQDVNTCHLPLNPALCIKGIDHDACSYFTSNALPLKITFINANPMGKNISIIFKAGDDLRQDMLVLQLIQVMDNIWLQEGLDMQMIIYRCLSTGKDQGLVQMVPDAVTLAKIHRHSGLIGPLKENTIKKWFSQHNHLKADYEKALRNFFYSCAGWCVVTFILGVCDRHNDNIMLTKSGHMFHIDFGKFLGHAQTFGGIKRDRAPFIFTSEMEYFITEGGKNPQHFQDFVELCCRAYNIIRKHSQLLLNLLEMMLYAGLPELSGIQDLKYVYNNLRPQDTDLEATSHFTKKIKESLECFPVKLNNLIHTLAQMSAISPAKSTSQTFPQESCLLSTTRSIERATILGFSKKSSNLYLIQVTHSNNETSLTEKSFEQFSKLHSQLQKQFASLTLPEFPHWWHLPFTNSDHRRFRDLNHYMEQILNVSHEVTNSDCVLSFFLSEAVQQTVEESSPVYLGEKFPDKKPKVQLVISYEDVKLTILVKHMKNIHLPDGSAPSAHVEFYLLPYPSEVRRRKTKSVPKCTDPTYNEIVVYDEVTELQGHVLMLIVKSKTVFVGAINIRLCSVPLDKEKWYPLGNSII

| Structure (SMILES) | read-out | technique | concentration | remaining binding |
| --- | --- | --- | --- | --- |
| FC(F)(F)Oc1cccc(-c2cnc3ccc(-c4ccncc4)nn23)c1 | cell-free assay | competition with immobilised ligand | 5 µM | 34% |
| CCN1CCN(Cc2ccc(C(=O)Nc3ccc(C)c(Oc4ccc5c(c4)CC(=O)N5)c3)cc2C(F)(F)F)CC1 | binding | competition with immobilised ligand | 1 µM | 100% |
| CN(C)C(=O)Cn1cc(-c2nc([C@@](C)(c3ccc(-c4cnc(N)nc4)cc3)C3CC3)no2)cn1 | cell-free assay | competition with immobilised ligand | 1 µM | 66% |
| N[C@@H]1CCN(c2nccc(-c3cnn4ncccc34)n2)C1 | binding |  | 1 µM | 100% |
| COc1cnc(Nc2cccc(S(N)(=O)=O)c2)nc1N1CCN(c2ccccc2)CC1 | binding | competition with immobilised ligand | 1 µM | 79% |
| Cc1cnc(Nc2ccc(C(=O)N3CCC(N4CCCC4)CC3)cc2)nc1-c1cc2ccccc2s1 | binding | competition with immobilised ligand | 1 µM | 90% |
| CNC(=O)c1ccc(Nc2ncc(C(F)(F)F)c(NCc3nccnc3N(C)S(C)(=O)=O)n2)cc1 | cell-free assay | competition with immobilised ligand | 0.1 µM | 92% |
| O=C(NCC1CCOCC1)c1n[nH]cc1NC(=O)c1c(F)cccc1F | binding | competition with immobilised ligand | 1 µM | 100% |
| O=C(NCCCN1CCOCC1)c1ccc(Nc2ncc(Cl)c(-c3ccc(Cl)s3)n2)cc1 | binding | competition with immobilised ligand | 1 µM | 100% |
| CNCc1ccccc1-c1csc([C@@H](C)Nc2nc(C)nc3cc(OC)c(OC)cc23)c1 | cell-free assay | competition with immobilised ligand | 1 µM | 59% |
| CN(CCCC(F)(F)F)c1nccc(-c2cnn3ncccc23)n1 | binding |  | 1 µM | 100% |
| C=CC(=O)N1CCC(C(=O)NCC(=O)N2CCN(c3nc(-c4cnc(N)nc4C(F)F)nc(N4CCOCC4)n3)CC2)CC1 | binding | competition with immobilised ligand | 1 µM | 16% |
| C[C@H]1CCN(c2nccc(-c3cnn4ncccc34)n2)C1 | binding |  | 1 µM | 79% |
| COc1ncc2cc3ccccc3nc2c1C#N | cell-free assay | competition with immobilised ligand | 5 µM | 84% |
| C[C@@H](c1cccc(C#N)c1)n1cc(Cl)cc(C(N)=O)c1=N | cell-free assay | competition with immobilised ligand | 1 µM | 84% |
| Nc1ncc2c(n1)-c1c([nH]c3ccc(C#CC4CC4)cc13)CCCC2 | binding | competition with immobilised ligand | 1 µM | 92% |
| O=C(c1ccc(Nc2nccc(-c3cc4ccccc4s3)n2)cc1)N1CCC(N2CCCC2)CC1 | binding | competition with immobilised ligand | 1 µM | 100% |
| COc1ccnn2ncc(-c3ccnc(N(C)C)n3)c12 | binding |  | 1 µM | 93% |
| CCCOc1ccc([C@@H]2[C@@H](C(=O)O)[C@H](c3ccc4c(c3)OCO4)CN2CC(=O)Nc2c(CC)cccc2CC)cc1 | cell-free assay | competition with immobilised ligand | 1 µM | 78% |
| F[C@@H]1CCN(c2nccc(-c3cnn4ncccc34)n2)C1 | binding |  | 1 µM | 82% |
| CCS(=O)(=O)c1cc2cc(C[C@](O)(CC(C)(C)c3ccc(F)cc3C(N)=O)C(F)(F)F)[nH]c2cn1 | cell-free assay | competition with immobilised ligand | 1 µM | 100% |
